# Data published in ChEMBL document CHEMBL1932936, “Oxidative folding of lysozyme with aromatic dithiols, and aliphatic and aromatic monothiols” (Bioorg Med Chem, 2012).
# Columns and labels:
# [1] = biological target: Lysozyme C (Gallus gallus) (UniProt P00698); assay: Renaturation of 0.1 mg/mL reduced hen egg white lysozyme assessed as apparent rate of renaturation at 2 mM at pH 7 by Micrococcus lysodeikticus lysis-based enzyme assay in presence of 0.2 mM GSSG
# Outline: (§1)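 Reduced lysozyme (10 mg/mL) diluted 100-fold into deoxygenated renaturation buffer: 0.1 M bis tris propane–HCl (pH 7.0) or 0.1 M Tris–HCl (pH 8.0), 1 mM EDTA, 0.5 M Gdn HCl, thiol plus GSSG. Mixed by vortexing for 15 s, held at 25 °C. 20 µL aliquots taken at set times and assayed for recovery of enzymatic activity.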
# [2] = biological target: Lysozyme C (Gallus gallus) (UniProt P00698); assay: Renaturation of 0.1 mg/mL reduced hen egg white lysozyme assessed as apparent rate of renaturation at 0.5 mM at pH 7 by Micrococcus lysodeikticus lysis-based enzyme assay in presence of 0.2 mM GSSG; outline: as §1
# [3] = biological target: Lysozyme C (Gallus gallus) (UniProt P00698); assay: Renaturation of 0.1 mg/mL reduced hen egg white lysozyme assessed as maximum enzyme activity at 2 mM at pH 7 by Micrococcus lysodeikticus lysis-based enzyme assay in presence of 0.2 mM GSSG; parameters: scale not given: the % may be the effect or the level left; outline: as §1
# [4] = biological target: Lysozyme C (Gallus gallus) (UniProt P00698); assay: Renaturation of 0.1 mg/mL reduced hen egg white lysozyme assessed as apparent rate of renaturation at 0.5 mM at pH 8 by Micrococcus lysodeikticus lysis-based enzyme assay in presence of 0.2 mM GSSG; outline: as §1
# [5] = biological target: Lysozyme C (Gallus gallus) (UniProt P00698); assay: Renaturation of 0.1 mg/mL reduced hen egg white lysozyme assessed as maximum enzyme activity at 0.5 mM at pH 8 by Micrococcus lysodeikticus lysis-based enzyme assay in presence of 0.2 mM GSSG; parameters: scale not given: the % may be the effect or the level left; outline: as §1
# [6] = biological target: Lysozyme C (Gallus gallus) (UniProt P00698); assay: Renaturation of 0.1 mg/mL reduced hen egg white lysozyme assessed as maximum enzyme activity at 0.5 mM at pH 7 by Micrococcus lysodeikticus lysis-based enzyme assay in presence of 0.2 mM GSSG; parameters: scale not given: the % may be the effect or the level left; outline: as §1
# [7] = biological target: Lysozyme C (Gallus gallus) (UniProt P00698); assay: Renaturation of 0.1 mg/mL reduced hen egg white lysozyme assessed as apparent rate of renaturation at 2 mM at pH 8 by Micrococcus lysodeikticus lysis-based enzyme assay in presence of 0.2 mM GSSG; outline: as §1
# [8] = biological target: Lysozyme C (Gallus gallus) (UniProt P00698); assay: Renaturation of 0.1 mg/mL reduced hen egg white lysozyme assessed as maximum enzyme activity at 2 mM at pH 8 by Micrococcus lysodeikticus lysis-based enzyme assay in presence of 0.2 mM GSSG; parameters: scale not given: the % may be the effect or the level left; outline: as §1
# [9] = Solubility of the compound at pH 7; type: physicochemical; conditions: buffer
# [10] = biological target: Lysozyme C (Gallus gallus) (UniProt P00698); assay: Renaturation of 1 mg/mL reduced hen egg white lysozyme assessed as maximum enzyme activity at 40 mM at pH 8 by Micrococcus lysodeikticus lysis-based enzyme assay in presence of 1 mM GSSG; parameters: scale not given: the % may be the effect or the level left
# Outline: (§2)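 Reduced lysozyme prepared in 0.1 M acetic acid with 6 M Gdn HCl, pH 2.5, then neutralised to pH 7.0 or 8.0 with KOH and set to 10 mg/mL. Diluted 10-fold into deoxygenated buffer: 0.1 M bis tris propane–HCl (pH 7.0) or Tris–HCl (pH 8.0), 1 mM EDTA, thiol plus GSSG. Final 1 mg/mL protein, 1.7 M Gdn HCl, 25 °C. Aliquots taken over time, diluted and assayed for activity.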
# [11] = biological target: Lysozyme C (Gallus gallus) (UniProt P00698); assay: Renaturation of 1 mg/mL reduced hen egg white lysozyme assessed as apparent rate of renaturation at 40 mM at pH 7 by Micrococcus lysodeikticus lysis-based enzyme assay in presence of 1 mM GSSG; outline: as §2
# [12] = biological target: Lysozyme C (Gallus gallus) (UniProt P00698); assay: Renaturation of 1 mg/mL reduced hen egg white lysozyme assessed as maximum enzyme activity at 40 mM at pH 7 by Micrococcus lysodeikticus lysis-based enzyme assay in presence of 1 mM GSSG; parameters: scale not given: the % may be the effect or the level left; outline: as §2
# [13] = biological target: Lysozyme C (Gallus gallus) (UniProt P00698); assay: Renaturation of 1 mg/mL reduced hen egg white lysozyme assessed as apparent rate of renaturation at 40 mM at pH 8 by Micrococcus lysodeikticus lysis-based enzyme assay in presence of 1 mM GSSG; outline: as §2
# [14] = biological target: Lysozyme C (Gallus gallus) (UniProt P00698); assay: Renaturation of 0.1 mg/mL reduced hen egg white lysozyme assessed as apparent rate of renaturation at 3 mM at pH 8 by Micrococcus lysodeikticus lysis-based enzyme assay in presence of 0.2 mM GSSG; outline: as §1
# [15] = biological target: Lysozyme C (Gallus gallus) (UniProt P00698); assay: Renaturation of 0.1 mg/mL reduced hen egg white lysozyme assessed as maximum enzyme activity at 3 mM at pH 8 by Micrococcus lysodeikticus lysis-based enzyme assay in presence of 0.2 mM GSSG; parameters: scale not given: the % may be the effect or the level left; outline: as §1
# [16] = biological target: Lysozyme C (Gallus gallus) (UniProt P00698); assay: Renaturation of 0.1 mg/mL reduced hen egg white lysozyme assessed as apparent rate of renaturation at 3 mM at pH 7 by Micrococcus lysodeikticus lysis-based enzyme assay in presence of 0.2 mM GSSG; outline: as §1
# [17] = biological target: Lysozyme C (Gallus gallus) (UniProt P00698); assay: Renaturation of 0.1 mg/mL reduced hen egg white lysozyme assessed as maximum enzyme activity at 3 mM at pH 7 by Micrococcus lysodeikticus lysis-based enzyme assay in presence of 0.2 mM GSSG; parameters: scale not given: the % may be the effect or the level left; outline: as §1
# [18] = biological target: Lysozyme C (Gallus gallus) (UniProt P00698); assay: Renaturation of 1 mg/mL reduced hen egg white lysozyme assessed as apparent rate of renaturation at 10 mM at pH 7 by Micrococcus lysodeikticus lysis-based enzyme assay in presence of 1 mM GSSG
# Outline: (§3)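 Reduced lysozyme was dissolved in 0.1 M acetic acid with 6 M Gdn HCl (pH 2.5), brought to pH 7.0 or 8.0 with KOH, and set to 10 mg/mL by A280. It was then diluted 10-fold into deoxygenated buffer: 0.1 M bis tris propane–HCl or Tris–HCl, 1.25 M Gdn HCl, 1 mM EDTA, thiol plus GSSG. Final protein was 1 mg/mL, final Gdn HCl 1.7 M, 25 °C. Aliquots taken at intervals and assayed for activity. Errors are standard deviations.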
# [19] = biological target: Lysozyme C (Gallus gallus) (UniProt P00698); assay: Renaturation of 1 mg/mL reduced hen egg white lysozyme assessed as maximum enzyme activity at 10 mM at pH 7 by Micrococcus lysodeikticus lysis-based enzyme assay in presence of 1 mM GSSG; parameters: scale not given: the % may be the effect or the level left; outline: as §3
# [20] = biological target: Lysozyme C (Gallus gallus) (UniProt P00698); assay: Renaturation of 1 mg/mL reduced hen egg white lysozyme assessed as maximum enzyme activity at 10 mM at pH 8 by Micrococcus lysodeikticus lysis-based enzyme assay in presence of 1 mM GSSG; parameters: scale not given: the % may be the effect or the level left; outline: as §3
# [21] = biological target: Lysozyme C (Gallus gallus) (UniProt P00698); assay: Renaturation of 1 mg/mL reduced hen egg white lysozyme assessed as apparent rate of renaturation at 10 mM at pH 8 by Micrococcus lysodeikticus lysis-based enzyme assay in presence of 1 mM GSSG; outline: as §3
# [22] = biological target: Lysozyme C (Gallus gallus) (UniProt P00698); assay: Renaturation of 1 mg/mL reduced hen egg white lysozyme assessed as maximum enzyme activity at 10 mM at pH 7 by Micrococcus lysodeikticus lysis-based enzyme assay in presence of 0.5 mM GSSG; parameters: scale not given: the % may be the effect or the level left; outline: as §3
# [23] = biological target: Lysozyme C (Gallus gallus) (UniProt P00698); assay: Renaturation of 1 mg/mL reduced hen egg white lysozyme assessed as maximum enzyme activity at 20 mM at pH 8 by Micrococcus lysodeikticus lysis-based enzyme assay in presence of 1 mM GSSG; parameters: scale not given: the % may be the effect or the level left; outline: as §3
# [24] = Solubility of the compound in water; type: physicochemical; conditions: buffer
# [25] = biological target: Lysozyme C (Gallus gallus) (UniProt P00698); assay: Renaturation of 1 mg/mL reduced hen egg white lysozyme assessed as apparent rate of renaturation at 20 mM at pH 8 by Micrococcus lysodeikticus lysis-based enzyme assay in presence of 1 mM GSSG; outline: as §3
# [26] = biological target: Lysozyme C (Gallus gallus) (UniProt P00698); assay: Renaturation of 1 mg/mL reduced hen egg white lysozyme assessed as apparent rate of renaturation at 10 mM at pH 7 by Micrococcus lysodeikticus lysis-based enzyme assay in presence of 0.5 mM GSSG; outline: as §3
# [27] = biological target: Lysozyme C (Gallus gallus) (UniProt P00698); assay: Renaturation of 0.1 mg/mL reduced hen egg white lysozyme assessed as maximum enzyme activity at 0.25 mM at pH 8 by Micrococcus lysodeikticus lysis-based enzyme assay in presence of 0.2 mM GSSG; parameters: scale not given: the % may be the effect or the level left; outline: as §1
# [28] = biological target: Lysozyme C (Gallus gallus) (UniProt P00698); assay: Renaturation of 0.1 mg/mL reduced hen egg white lysozyme assessed as apparent rate of renaturation at 1 mM at pH 8 by Micrococcus lysodeikticus lysis-based enzyme assay in presence of 0.2 mM GSSG; outline: as §1
# [29] = Solubility of the compound at pH 8; type: physicochemical; conditions: buffer
# [30] = biological target: Lysozyme C (Gallus gallus) (UniProt P00698); assay: Renaturation of 0.1 mg/mL reduced hen egg white lysozyme assessed as apparent rate of renaturation at 0.25 mM at pH 8 by Micrococcus lysodeikticus lysis-based enzyme assay in presence of 0.2 mM GSSG; outline: as §1
# [31] = biological target: Lysozyme C (Gallus gallus) (UniProt P00698); assay: Renaturation of 0.1 mg/mL reduced hen egg white lysozyme assessed as maximum enzyme activity at 1 mM at pH 8 by Micrococcus lysodeikticus lysis-based enzyme assay in presence of 0.2 mM GSSG; parameters: scale not given: the % may be the effect or the level left; outline: as §1
# [32] = biological target: Lysozyme C (Gallus gallus) (UniProt P00698); assay: Renaturation of 1 mg/mL reduced hen egg white lysozyme assessed as maximum enzyme activity at 20 mM at pH 7 by Micrococcus lysodeikticus lysis-based enzyme assay in presence of 1 mM GSSG; parameters: scale not given: the % may be the effect or the level left; outline: as §3
# [33] = biological target: Lysozyme C (Gallus gallus) (UniProt P00698); assay: Renaturation of 1 mg/mL reduced hen egg white lysozyme assessed as apparent rate of renaturation at 20 mM at pH 7 by Micrococcus lysodeikticus lysis-based enzyme assay in presence of 1 mM GSSG; outline: as §3
# [34] = Dissociation constant, pKa of the compound; type: physicochemical
# Sequence of Lysozyme C (Gallus gallus) (P00698 whole entry): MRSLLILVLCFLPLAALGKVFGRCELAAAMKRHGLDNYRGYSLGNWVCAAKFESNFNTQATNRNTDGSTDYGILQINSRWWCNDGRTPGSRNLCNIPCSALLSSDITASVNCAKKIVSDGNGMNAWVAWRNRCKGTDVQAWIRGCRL
smiles,measurement,setting,value
O=C(OCCOCCOCCS)c1ccccc1S,Activity,[1],0.001 min⁻¹
same,Activity,[2],0.013 min⁻¹
same,Activity,[3],19%
same,Activity,[4],0.041 min⁻¹
same,Activity,[5],58%
same,Activity,[6],55%
same,Activity,[7],0.009 min⁻¹
same,Activity,[8],62%
same,solubility,[9],4 mM
C[N+](C)(C)Cc1ccc(S)cc1,Activity,[10],81%
same,Activity,[11],0.017 min⁻¹
same,Activity,[12],82%
same,Activity,[13],0.018 min⁻¹
O=C(OCCOCCOCCS)c1ccc(S)cc1,Activity,[14],0.1 min⁻¹
same,Activity,[15],16%
same,Activity,[16],0.02 min⁻¹
same,Activity,[17],23%
same,Activity,[2],0.025 min⁻¹
same,Activity,[4],0.076 min⁻¹
same,Activity,[5],63%
same,Activity,[6],57%
C[N+](C)(CCCCCC[N+](C)(C)Cc1ccc(S)cc1)Cc1ccc(S)cc1.[Br-].[Br-],Activity,[18],0.011 min⁻¹
same,Activity,[19],74%
same,Activity,[20],78%
same,Activity,[21],0.016 min⁻¹
same,Activity,[22],70%
same,Activity,[23],49%
same,solubility,[24],soluble
same,Activity,[25],0.017 min⁻¹
same,Activity,[26],0.013 min⁻¹
O=C(OCCOCCOCCOCCS)c1ccc(S)cc1,Activity,[14],0.072 min⁻¹
same,Activity,[15],43%
same,Activity,[16],0.045 min⁻¹
same,Activity,[17],36%
same,Activity,[2],0.038 min⁻¹
same,Activity,[4],0.087 min⁻¹
same,Activity,[5],73%
same,Activity,[6],39%
O=C(OCCOCCS)c1ccc(S)cc1,Activity,[14],0.08 min⁻¹
same,Activity,[15],9%
same,Activity,[4],0.072 min⁻¹
same,Activity,[5],53%
O=C(OCCOCCOCCS)c1ccccc1,Activity,[27],68%
same,Activity,[28],0.012 min⁻¹
same,solubility,[29],2000 µM
same,Activity,[30],0.028 min⁻¹
same,Activity,[31],2%
O=C(OCCOCCOCCOCCS)c1ccccc1S,Activity,[14],0.023 min⁻¹
same,Activity,[15],27%
same,Activity,[16],0.01 min⁻¹
same,Activity,[17],2%
same,Activity,[2],0.008 min⁻¹
same,Activity,[4],0.061 min⁻¹
same,Activity,[5],76%
same,Activity,[6],85%
C[N+](C)(CCC[N+](C)(C)Cc1ccc(S)cc1)Cc1ccc(S)cc1.[Br-].[Br-],Activity,[10],77%
same,Activity,[32],86%
same,Activity,[18],0.012 min⁻¹
same,Activity,[19],83%
same,Activity,[33],0.015 min⁻¹
same,Activity,[13],0.023 min⁻¹
same,Activity,[23],88%
same,solubility,[24],soluble
same,Activity,[25],0.022 min⁻¹
N[C@@H](CS)C(=O)O [CYSTEINE],pKa,[34],8.7
OCCS [2-MERCAPTOETHANOL],pKa,[34],9.6
